Results reported in ChEMBL document CHEMBL3044867, “Antifungal activity of glyceollins isolated from soybean elicited with Aspergillus sojae” (2010).
Values after ≈ are worked out from the molar mass of the structure shown.

Columns and labels:
Sclerotinia sclerotiorum [1] = assay: Inhibition of spore germination of Sclerotinia sclerotiorum KACC 41065; type: functional, organism-based
Summary of the method: (§1)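 Glyceollins were tested at 10, 25, 50, 100, 250 and 500 μg/mL against a 1% DMSO control, with spore suspension at 1.0 × 10^8 spores/mL. 100 μL aliquots went on glass slides in triplicate and were kept in a moist chamber at 25 C for 24 h. Slides were fixed in lactophenol-cotton blue, about 200 spores were counted for germ tubes, and germination was expressed relative to control.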

Phytophthora capsici [2] = assay: Inhibition of spore germination of Phytophthora capsici KACC 40157; type: functional, organism-based; summary of the method: as §1
Phytophthora capsici [3] = assay: Inhibition of spore germination of Phytophthora capsici KACC 40157 at 100 ug/mL measured 3 hr post dose; type: functional; details: KACC 40157, 3 h
Phytophthora capsici [4] = assay: Inhibition of spore germination of Phytophthora capsici KACC 40157 at 100 ug/mL measured 2 hr post dose; type: functional; details: KACC 40157, 2 h
Phytophthora capsici [5] = assay: Inhibition of spore germination of Phytophthora capsici KACC 40157 at 25 ug/mL measured 4 hr post dose; type: functional; details: KACC 40157, 4 h
Phytophthora capsici [6] = assay: Inhibition of spore germination of Phytophthora capsici KACC 40157 at 25 to 100 ug/mL; type: functional, organism-based; details: TDE = time-dependent effect
Botrytis cinerea [7] = assay: Inhibition of spore germination of Botryotinia fuckeliana KACC 40573 at 100 to 500 ug/mL; type: functional; summary of the method: as §1
Fusarium oxysporum [8] = assay: Inhibition of spore germination of Fusarium oxysporum KACC 41083 at 100 to 500 ug/mL; type: functional; summary of the method: as §1
Sclerotinia sclerotiorum [9] = assay: Inhibition of spore germination of Sclerotinia sclerotiorum KACC 41065 at 500 ug/mL; type: functional; summary of the method: as §1
Phytophthora capsici [10] = assay: Inhibition of spore germination of Phytophthora capsici KACC 40157 at 250 ug/mL; type: functional; summary of the method: as §1
Phytophthora capsici [11] = assay: Inhibition of spore germination of Phytophthora capsici KACC 40157 at 100 ug/mL; type: functional
Botrytis cinerea [12] = assay: Inhibition of spore germination of Botryotinia fuckeliana KACC 40573; type: functional, organism-based; summary of the method: as §1
Fusarium oxysporum [13] = assay: Inhibition of spore germination of Fusarium oxysporum KACC 41083; type: functional, organism-based; summary of the method: as §1
Botrytis cinerea [14] = assay: Antifungal activity against Botryotinia fuckeliana KACC 40573 measured 2 to 4 days post dose by two fold dilution method; type: functional
Summary of the method: (§2)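 Two-fold dilution MIC in potato dextrose broth tubes. The DMSO-dissolved sample was serially diluted to final 10, 25, 50, 100, 250, 500 and 750 μg/mL, then inoculated with 10 μL spore suspension (1 × 10^8 spores/mL, from 10-day cultures). Tubes were incubated 2-4 days at 28 C; the control tube held spores only. MIC was the lowest concentration with no visible growth.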

Sclerotinia sclerotiorum [15] = assay: Antifungal activity against Sclerotinia sclerotiorum KACC 41065 measured 2 to 4 days post dose by two-fold dilution method; type: functional; summary of the method: as §2
Phytophthora capsici [16] = assay: Antifungal activity against Phytophthora capsici KACC 40157 measured 2 to 4 days post dose by two fold dilution method; type: functional; summary of the method: as §2
Fusarium oxysporum [17] = assay: Antifungal activity against Fusarium oxysporum KACC 41083 measured 2 to 4 days post dose by two-fold dilution method; type: functional; summary of the method: as §2
Botrytis cinerea [18] = assay: Antifungal activity against Botryotinia fuckeliana KACC 40573 assessed as inhibition of radial growth at 0.6 mg/disk incubated for 4 to 6 days by disk diffusion method; type: functional
Summary of the method: (§3)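 Disk diffusion on PDA in 9 cm dishes. Sample in DMSO at 40 mg/mL; paper disks loaded with 5 or 15 μL, dried, and set equidistantly. A 6 mm agar plug of the pathogen was placed upside down in the centre. Plates were incubated at 25 C for 4-6 days, until solvent-control growth reached the edge. % inhibition = radial growth versus control; triplicate plates; mean ± SD of three experiments.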

Botrytis cinerea [19] = assay: Antifungal activity against Botryotinia fuckeliana KACC 40573 assessed as inhibition of radial growth at 0.2 mg/disk incubated for 4 to 6 days by disk diffusion method; type: functional; summary of the method: as §3
Sclerotinia sclerotiorum [20] = assay: Antifungal activity against Sclerotinia sclerotiorum KACC 41065 assessed as inhibition of radial growth at 0.6 mg/disk incubated for 4 to 6 days by disk diffusion method; type: functional; summary of the method: as §3
Sclerotinia sclerotiorum [21] = assay: Antifungal activity against Sclerotinia sclerotiorum KACC 41065 assessed as inhibition of radial growth at 0.2 mg/disk incubated for 4 to 6 days by disk diffusion method; type: functional; summary of the method: as §3
Phytophthora capsici [22] = assay: Antifungal activity against Phytophthora capsici KACC 40157 assessed as inhibition of radial growth at 0.6 mg/disk incubated for 4 to 6 days by disk diffusion method; type: functional; summary of the method: as §3
Phytophthora capsici [23] = assay: Antifungal activity against Phytophthora capsici KACC 40157 assessed as inhibition of radial growth at 0.2 mg/disk incubated for 4 to 6 days by disk diffusion method; type: functional; summary of the method: as §3
Fusarium oxysporum [24] = assay: Antifungal activity against Fusarium oxysporum KACC 41083 assessed as inhibition of radial growth at 0.6 mg/disk incubated for 4 to 6 days by disk diffusion method; type: functional; summary of the method: as §3
Fusarium oxysporum [25] = assay: Antifungal activity against Fusarium oxysporum KACC 41083 assessed as inhibition of radial growth at 0.2 mg/disk incubated for 4 to 6 days by disk diffusion method; type: functional; summary of the method: as §3

| MIC (Botrytis cinerea [14]) [µg/mL] | MIC (Sclerotinia sclerotiorum [15]) [µg/mL] | MIC (Phytophthora capsici [16]) [µg/mL] | MIC (Fusarium oxysporum [17]) [µg/mL] | Structure (SMILES) | inhibition (Sclerotinia sclerotiorum [1]) | inhibition (Phytophthora capsici [2]) | inhibition at 100 µg/mL (Phytophthora capsici [3]) [%] | inhibition at 100 µg/mL (Phytophthora capsici [4]) [%] | inhibition at 25 µg/mL (Phytophthora capsici [5]) [%] | inhibition (Phytophthora capsici [6]) | inhibition (INH) (Botrytis cinerea [7]) [%] | inhibition (INH) (Fusarium oxysporum [8]) [%] | inhibition at 500 µg/mL (Sclerotinia sclerotiorum [9]) [%] | inhibition at 250 µg/mL (Phytophthora capsici [10]) [%] | inhibition at 100 µg/mL (Phytophthora capsici [11]) [%] | inhibition (Botrytis cinerea [12]) | inhibition (Fusarium oxysporum [13]) | inhibition (INH) (Botrytis cinerea [18]) [%] | inhibition (INH) (Botrytis cinerea [19]) [%] | inhibition (INH) (Sclerotinia sclerotiorum [20]) [%] | further results |
| --- | --- | --- | --- | --- | --- | --- | --- | --- | --- | --- | --- | --- | --- | --- | --- | --- | --- | --- | --- | --- | --- |
| 750 (≈ 2220 µM) | 50 (≈ 148 µM) | 25 (≈ 73.9 µM) | 250 (≈ 739 µM) | CC1(C)C=Cc2c(ccc3c2OC[C@@]2(O)c4ccc(O)cc4O[C@@H]32)O1 [GLYCEOLLIN I] | Dose-dependent effect | Dose-dependent effect | 100 | 95 | 50 | tde | 40 | 40 | 100 | 100 | 100 | Dose-dependent effect | Dose-dependent effect | 22.1 | 10.9 | 61 | inhibition (INH) (Sclerotinia sclerotiorum [21]): 48.2%; inhibition (INH) (Phytophthora capsici [22]): 40.5%; inhibition (INH) (Phytophthora capsici [23]): 37.5%; inhibition (INH) (Fusarium oxysporum [24]): 40.1%; inhibition (INH) (Fusarium oxysporum [25]): 27.4% |
| 750 (≈ 2220 µM) | 50 (≈ 148 µM) | 25 (≈ 73.9 µM) | 250 (≈ 739 µM) | CC1(C)C=Cc2cc3c(cc2O1)OC[C@@]1(O)c2ccc(O)cc2O[C@@H]31 [GLYCEOLLIN II] | Dose-dependent effect | Dose-dependent effect | 100 | 95 | 50 | tde | 40 | 40 | 100 | 100 | 100 | Dose-dependent effect | Dose-dependent effect | 22.1 | 10.9 | 61 | inhibition (INH) (Sclerotinia sclerotiorum [21]): 48.2%; inhibition (INH) (Phytophthora capsici [22]): 40.5%; inhibition (INH) (Phytophthora capsici [23]): 37.5%; inhibition (INH) (Fusarium oxysporum [24]): 40.1%; inhibition (INH) (Fusarium oxysporum [25]): 27.4% |
| 750 (≈ 2220 µM) | 50 (≈ 148 µM) | 25 (≈ 73.9 µM) | 250 (≈ 739 µM) | C=C(C)[C@@H]1Cc2cc3c(cc2O1)OC[C@@]1(O)c2ccc(O)cc2O[C@@H]31 [GLYCEOLLIN III] | Dose-dependent effect | Dose-dependent effect | 100 | 95 | 50 | tde | 40 | 40 | 100 | 100 | 100 | Dose-dependent effect | Dose-dependent effect | 22.1 | 10.9 | 61 | inhibition (INH) (Sclerotinia sclerotiorum [21]): 48.2%; inhibition (INH) (Phytophthora capsici [22]): 40.5%; inhibition (INH) (Phytophthora capsici [23]): 37.5%; inhibition (INH) (Fusarium oxysporum [24]): 40.1%; inhibition (INH) (Fusarium oxysporum [25]): 27.4% |
